Blank lines part the entries; values can stand above or below the compound they belong to. Activity calls are given as the source filed them. No cut-off for these calls is given here.
Key:
[1] = target: Aldo-keto reductase family 1 member B1 (Bos taurus) (UniProt P16116); experiment: Inhibition of aldose reductase activity in partially purified bovine lens preparation at 10e-5 M
Summary of the method: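 Partially purified bovine lens aldose reductase. Reduction of DL-glyceraldehyde substrate followed spectrophotometrically. Activity expressed as average inhibition at the tested concentrations, 1×10^-5, 1×10^-6, 1×10^-7 and 4×10^-6 M as printed; IC50 in M where given.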

Rattus norvegicus [2] = experiment: Tested for in vivo inhibition of galactitol accumulation in the sciatic nerve of galactose-fed rats at the dose of 50 (mg/kg/day); type: functional
Summary of the method: (§1)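 Rats fed a 20% galactose diet for 4 days, with test compound given in the diet at the stated daily dose (mg/kg/day). Read-out is inhibition of galactitol (polyol) accumulation in sciatic nerve. Values are % inhibition, mean ± SEM of six animals; p < 0.01 unless marked (some p < 0.05). NS = no significant inhibition of polyol accumulation. Tolrestat was the reference standard.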

Rattus norvegicus [3] = experiment: Tested for in vivo inhibition of galactitol accumulation in the lens of galactose-fed rats at the dose of 50 (mg/kg/day); type: functional, Lens of camera-type eye
Rattus norvegicus [4] = experiment: Tested for in vivo inhibition of galactitol accumulation in the sciatic nerve of galactose-fed rats at the dose of 98 (mg/kg/day); NS=Not significant; type: functional, organism-based; summary of the method: as §1
[5] = target: Aldo-keto reductase family 1 member B1 (Bos taurus) (UniProt P16116); experiment: Inhibition of aldose reductase activity in partially purified bovine lens preparation at 4*10 e-8 M
Rattus norvegicus [6] = experiment: Tested for in vivo inhibition of galactitol accumulation in the lens of galactose-fed rats at the dose of 98 (mg/kg/day); NS=Not significant; type: functional, organism-based; conditions: Lens of camera-type eye
Summary of the method: (§2)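 Galactosemic rats were fed 20% galactose for 4 days, with the compound mixed into the diet. […] galactitol accumulation was measured, and activity is given as % inhibition at the stated daily dose (mg/kg/day). Values are mean ± SEM of six animals; p < 0.01 unless indicated. NS means no significant inhibition of polyol accumulation.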

Rattus norvegicus [7] = experiment: Tested for in vivo inhibition of galactitol accumulation in the sciatic nerve of galactose-fed rats at the dose of 1.0 (mg/kg/day); NS=Not significant; type: functional, organism-based
Summary of the method: (§3)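 Rats were given a 20% galactose diet for 4 days, with the test compound administered in the diet. Sciatic nerve galactitol accumulation was measured, and activity is given as % inhibition at the stated daily dose (mg/kg/day). Values are mean ± SEM, n = 6 animals; p < 0.01 unless indicated. NS means no significant inhibition of polyol accumulation.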

Rattus norvegicus [8] = experiment: Tested for in vivo inhibition of galactitol accumulation in the lens of galactose-fed rats at the dose of 69.2 (mg/kg/day); NS=Not significant; type: functional, organism-based; conditions: Lens of camera-type eye; summary of the method: as §2
Rattus norvegicus [9] = experiment: Tested for in vivo inhibition of galactitol accumulation in the sciatic nerve of galactose-fed rats at the dose of 69.2 (mg/kg/day); NS=Not significant; type: functional, organism-based; summary of the method: as §1
Rattus norvegicus [10] = experiment: Tested for in vivo inhibition of galactitol accumulation in the lens of galactose-fed rats at the dose of 25 (mg/kg/day); NS=Not significant; type: functional, organism-based; conditions: Lens of camera-type eye
Rattus norvegicus [11] = experiment: Tested for in vivo inhibition of galactitol accumulation in the sciatic nerve of galactose-fed rats at the dose of 25 (mg/kg/day); NS=Not significant; type: functional, organism-based; summary of the method: as §3
Rattus norvegicus [12] = experiment: Tested for in vivo inhibition of galactitol accumulation in the lens of galactose-fed rats at the dose of 55 (mg/kg/day); NS=Not significant; type: functional, organism-based; conditions: Lens of camera-type eye
Rattus norvegicus [13] = experiment: Tested for in vivo inhibition of galactitol accumulation in the sciatic nerve of galactose-fed rats at the dose of 55 (mg/kg/day); NS=Not significant; type: functional, organism-based; summary of the method: as §1
Rattus norvegicus [14] = experiment: Tested for in vivo inhibition of galactitol accumulation in the sciatic nerve of galactose-fed rats at the dose of 24.9 (mg/kg/day); type: functional; summary of the method: as §3
Rattus norvegicus [15] = experiment: Tested for in vivo inhibition of galactitol accumulation in the sciatic nerve of galactose-fed rats. at the dose of 1.0 (mg/kg/day); NS=Not significant; type: functional, organism-based; summary of the method: as §1
Rattus norvegicus [16] = experiment: Tested for in vivo inhibition of galactitol accumulation in the sciatic nerve of galactose-fed rats at the dose of 1.1 (mg/kg/day); type: functional; summary of the method: as §3
Rattus norvegicus [17] = experiment: Tested for in vivo inhibition of galactitol accumulation in the sciatic nerve of galactose-fed rats at the dose of 97.1 (mg/kg/day); NS=Not significant; type: functional, organism-based; summary of the method: as §1
Rattus norvegicus [18] = experiment: Tested for in vivo inhibition of galactitol accumulation in the lens of galactose-fed rats at the dose of 97.1 (mg/kg/day); NS=Not significant; type: functional, organism-based; conditions: Lens of camera-type eye; summary of the method: as §2
Rattus norvegicus [19] = experiment: Tested for in vivo inhibition of galactitol accumulation in the lens of galactose-fed rats at the dose of 47.7 (mg/kg/day); NS=Not significant; type: functional, organism-based; conditions: Lens of camera-type eye
Rattus norvegicus [20] = experiment: Tested for in vivo inhibition of galactitol accumulation in the sciatic nerve of galactose-fed rats at the dose of 47.7 (mg/kg/day); NS=Not significant; type: functional, organism-based; summary of the method: as §3

inhibition [1]: inactive
SMILES: O=C1c2ccccc2C2(CC(=O)N(N=C3CCCC3)C2=O)C(=O)N1Cc1nc2cc(C(F)(F)F)ccc2s1 (configuration not stated)
Inhibition (Rattus norvegicus [2]): 92% | Inhibition (Rattus norvegicus [3]): 28%

inhibition [5]: 58%
SMILES: O=C(O)CC1C(=O)N(Cc2ccc(Cl)c(Cl)c2)C(=O)c2ccccc21 (configuration not stated)
inhibition (Rattus norvegicus [4]): inactive | inhibition (Rattus norvegicus [6]): inactive

inhibition [1]: inactive
SMILES: CCCCN1C(=O)CC2(C1=O)C(=O)N(Cc1ccc(Br)cc1F)C(=O)c1ccccc12 (configuration not stated)
inhibition (Rattus norvegicus [7]): inactive

inhibition [1]: inactive
SMILES: CN1C(=O)c2ccccc2C(CC(N)=O)C1=O (configuration not stated)
inhibition (Rattus norvegicus [8]): inactive | inhibition (Rattus norvegicus [9]): inactive

inhibition [1]: inactive
SMILES: NC(=O)CC1C(=O)N(Cc2ccc(Br)cc2F)C(=O)c2cc(F)ccc21 (configuration not stated)
inhibition (Rattus norvegicus [10]): inactive | inhibition (Rattus norvegicus [11]): inactive

inhibition [1]: inactive
SMILES: CN1C(=O)CC2(C1=O)C(=O)N(C)C(=O)c1ccc(Cl)cc12 (configuration not stated)
inhibition (Rattus norvegicus [7]): inactive

inhibition [1]: inactive
SMILES: NN1C(=O)CC2(C1=O)C(=O)N(Cc1nc3cc(C(F)(F)F)ccc3s1)C(=O)c1ccc(F)cc12 (configuration not stated)
Inhibition (Rattus norvegicus [2]): 97% | Inhibition (Rattus norvegicus [3]): 31%

SMILES: O=C(O)CN1C(=O)c2ccccc2C(Cc2ccc(Br)cc2F)C1=O (configuration not stated)
inhibition (Rattus norvegicus [12]): inactive | inhibition (Rattus norvegicus [13]): inactive

inhibition [1]: 70%
SMILES: CN1C(=O)c2ccccc2C(CC(=O)O)C1=O (configuration not stated)
inhibition (Rattus norvegicus [8]): inactive | inhibition (Rattus norvegicus [9]): inactive

inhibition [1]: 29%
SMILES: COC(=O)NC(=O)CC1C(=O)N(C)C(=O)c2cc(Br)c(OC)cc21 (configuration not stated)

SMILES: O=C1CC2(N1)C(=O)N(Cc1ccc(Br)cc1F)C(=O)c1ccccc12 (configuration not stated)
inhibition (Rattus norvegicus [12]): inactive | inhibition (Rattus norvegicus [13]): inactive

inhibition [1]: inactive
SMILES: CN1C(=O)CC2(C1=O)C(=O)N(Cc1cccc(C(F)(F)F)c1)C(=O)c1ccccc12 (configuration not stated)
Inhibition (Rattus norvegicus [14]): 28%

inhibition [1]: inactive
SMILES: CCCCN1C(=O)CC2(C1=O)C(=O)N(Cc1ccc(Br)cc1F)C(=O)c1ccc(F)cc12 (configuration not stated)
inhibition (Rattus norvegicus [15]): inactive

inhibition [1]: inactive
SMILES: CN1C(=O)CC2(C1=O)C(=O)N(Cc1ccc(Br)cc1F)C(=O)c1ccccc12 (configuration not stated)
Inhibition (Rattus norvegicus [16]): 76%

inhibition [1]: inactive
SMILES: NN1C(=O)CC2(C1=O)C(=O)N(Cc1nc3cc(C(F)(F)F)ccc3s1)C(=O)c1ccccc12 (configuration not stated)
Inhibition (Rattus norvegicus [2]): 96% | Inhibition (Rattus norvegicus [3]): 61%

inhibition [1]: inactive
SMILES: CCCCN1C(=O)c2ccccc2C(CC(=O)NC(=O)OC)C1=O (configuration not stated)
inhibition (Rattus norvegicus [17]): inactive | inhibition (Rattus norvegicus [18]): inactive

inhibition [1]: 88%
SMILES: NC(=O)CC1C(=O)N(Cc2ccc(Br)cc2F)C(=O)c2ccc(F)cc21 (configuration not stated)
inhibition (Rattus norvegicus [10]): inactive | inhibition (Rattus norvegicus [11]): inactive

inhibition [1]: 62%
SMILES: CNC(=O)CC1C(=O)N(Cc2ccc(Br)cc2F)C(=O)c2ccccc21 (configuration not stated)

inhibition [5]: 42%
SMILES: O=C(O)CC1C(=O)N(Cc2ccc(Br)cc2F)C(=O)c2cc(F)ccc21 (configuration not stated)

inhibition [1]: 90%
SMILES: COC(=O)NC(=O)CC1C(=O)N(C)C(=O)c2cc(Cl)c(Cl)cc21 (configuration not stated)
inhibition (Rattus norvegicus [19]): inactive | inhibition (Rattus norvegicus [20]): inactive

Source: ChEMBL document CHEMBL1127562, “N-substituted spirosuccinimide, spiropyridazine, spiroazetidine, and acetic acid aldose reductase inhibitors derived from isoquinoline-1,3-diones. 2” (J Med Chem, 1994)
